# Arrestin-AP2 inh – inhibitors of beta-arrestin/AP2 binding, primary screen, biochemical, GPCR trafficking, flow cytometry; 340,000 tested, 0.31% active; inhibition, % at 10 µM; beta-arrestin 1 C-terminal peptide binding to AP2 beta2-adaptin appendage (human); FITC-arrestin peptide / GST-AP2 beads; AP2 beta2 appendage carries R879A mutation;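 active = inhibition above a set limit, near 3 SD of compounds lacking own fluorescence, cut at about 54% in these data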;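 also: plate controls were DMSO wells for no effect and 5 µM unlabelled arrestin peptide for full effect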
#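 System: GST-AP2 R879A glutathione beads; medium: PBS, Tween 20 0.05%, BSA 0.1%; reagent: fluorescein-tagged arrestin peptide at 50 nM final; schedule: pre-incubation 12 min, peptide binding 1 h, room temperature; detection: flow cytometry, FL1 (488/535 nm); read-out: inhibition as reduced fluorescein signal on beads, percent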
# MEKK2mut PB1 HTS – MEK5 binding signal on mutant MEKK2 PB1, primary screen, biochemical, multiplex bead flow cytometry, Alexa488-MEK5; 290,000 tested, 0.35% active; AID 1530, 2009; Alexa488-MEK5 binding to MEKK2 mutant; percent response, % at 10 µM; in the data active = percent response above about 24%, passing the limit was not always enough
# MEKK2 WT-MEK5 – modulators of MEK5 binding to wildtype MEKK2, primary screen, biochemical, multiplex bead flow cytometry, Alexa488-MEK5; Alexa488-MEK5 binding to MEKK2 WT; actives lie on both sides; 290,000 tested, 1.1% active; Mitogen-activated protein kinase kinase kinase 2 (Homo sapiens), Q9Y2U5; binding response (% of control), % at 10 µM; in the data active = binding response below about 67% or above about 130%
# MEKK3 PB1 HTS – modulators of MEKK3-MEK5 PB1 binding, primary screen, biochemical, wildtype MEKK3, multiplex bead flow cytometry, Alexa488-MEK5 | bead-based flow cytometry, Alexa488-MEK5 binding to MEKK3; actives lie on both sides; 0 = blocked by unlabeled MEK5, 100 = vehicle | 290,000 tested, 1.4% active | binding response (% of control), % at 10 µM | Mitogen-activated protein kinase kinase kinase 3 (Homo sapiens), Q99759;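 active = binding response more than 3 SD above or below the average of its plate-row segment, actives on both sides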;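 also: Alexa488 bead fluorescence after subtracting the streptavidin-only scavenger bead signal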
# Target sequence (Q99759 whole entry, looked up): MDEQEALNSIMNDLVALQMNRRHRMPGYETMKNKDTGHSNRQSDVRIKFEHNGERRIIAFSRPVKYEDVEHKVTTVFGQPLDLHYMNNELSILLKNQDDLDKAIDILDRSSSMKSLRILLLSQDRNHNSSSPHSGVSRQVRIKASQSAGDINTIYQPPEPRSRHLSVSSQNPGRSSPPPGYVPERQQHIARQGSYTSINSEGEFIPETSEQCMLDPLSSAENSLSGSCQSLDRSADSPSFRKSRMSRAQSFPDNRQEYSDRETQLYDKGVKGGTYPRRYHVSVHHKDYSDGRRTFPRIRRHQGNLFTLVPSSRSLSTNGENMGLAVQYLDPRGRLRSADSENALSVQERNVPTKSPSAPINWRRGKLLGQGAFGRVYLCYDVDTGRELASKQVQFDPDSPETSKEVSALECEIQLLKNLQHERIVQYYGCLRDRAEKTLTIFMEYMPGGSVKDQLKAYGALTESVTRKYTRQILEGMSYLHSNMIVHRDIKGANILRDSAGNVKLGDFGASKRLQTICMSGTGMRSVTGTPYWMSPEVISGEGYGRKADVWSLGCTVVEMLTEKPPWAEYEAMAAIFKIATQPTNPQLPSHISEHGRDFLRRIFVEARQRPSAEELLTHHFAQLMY
# MEKK2wt confirm – modulators of MEK5 binding to wildtype MEKK2, confirmation, biochemical, single concentration, multiplex bead flow cytometry | shares compounds with MEKK3 PB1 HTS | Alexa488-MEK5 binding to MEKK2 WT; actives lie on both sides | binding response (% of control), % at 10 µM | 5,900 tested, 2.4% active | AID 1892, 2009; in the data active = binding response below about 16% or above about 210%; inactive = in between
# MEKK2mut-MEK5 – mutant MEKK2 PB1-MEK5 binding signal retest – biochemical, single concentration, multiplex bead flow cytometry, confirmation. shares compounds with MEKK3 PB1 HTS. Alexa488-MEK5 binding to MEKK2 mutant. percent response, % at 10 µM. 5,900 tested, 2% active. AID 1893, 2009; in the data active = percent response mostly above about 71%, no sharp cut-off; inactive = mostly below about 38%;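 also: higher means compound restores mutant binding toward wildtype level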
# MEKK3-MEK5 inh – MEKK3 wild-type PB1 binding to MEK5, inhibitors, confirmation, biochemical, bead multiplex flow cytometry, single concentration, wildtype | shares compounds with MEKK3 PB1 HTS | 5,900 tested, 1.8% active | Alexa488-MEK5 binding to MEKK3; active compounds read low | binding response (% of control), % at 10 µM;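 active = binding response below 72% of control, or above a set upper limit, though filed actives all read lower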;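 also: 100% = DMSO only wells and 0% = binding blocked by excess unlabeled MEK5; lower values mean stronger disruption of MEK5 binding to MEKK3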
# Active calls of the source: *; · = no result shown; ! = not active in a repeat; [ ] = another dose, or the depositor's remark. Most compounds without a hit are left out; they make up all but 2.3% or so of the library.
SMILES,Arrestin-AP2 inh,MEKK2mut PB1 HTS,MEKK2 WT-MEK5,MEKK3 PB1 HTS,MEKK2wt confirm,MEKK2mut-MEK5,MEKK3-MEK5 inh
CCN(CC)CCCNC(=O)c1cn(CCOC)c(=O)c2c1c1ccccc1n2C,-9.3,-16.0,52.0,34.0*[inhibitor],105.0,1.0,105.0
CC1(C)C2([N+](=O)[O-])CN3CC1([N+](=O)[O-])CN(C2)C3c1ccccc1 (stereo not given),-2.6,-4.0,102.0,101.0,·,·,·
CC1(C)CC(=O)C(C#N)=C(NCCCO)C1,-4.1,-3.0,90.0,89.0,·,·,·
CS(=O)(=O)c1ccc2nc(NC(=O)CCNC(=O)c3ccc(Cl)cc3)sc2c1,0.8,·,·,·,·,·,·
O=C(CSc1nnc(Cn2cnc3ccccc32)o1)Nc1cccc2ccccc12,-0.4,-15.0,19.0*[inhibitor],13.0*[inhibitor],99.0,4.0,104.0
Cc1ccc(/C=N/NC(=O)CSc2nc3ccccc3[nH]2)o1,-4.8,-4.0,95.0,98.0,·,·,·
CC1CCCCN1c1nc2nonc2nc1N1CCCCC1C (stereo not given),2.9,6.0,97.0,126.0*,98.0,-2.0,99.0
COC(=O)c1cccc(NC(=O)CSc2nncn2-c2ccccn2)c1,14.7,4.0,100.0,104.0,·,·,·
CCOC(=O)N/N=C/c1cn(CCCOc2ccccc2)c2ccccc12,-2.6,-1.0,100.0,140.0*,93.0,-4.0,99.0
COc1cccc(-c2nc(Cc3ccc(OC)c(OC)c3)no2)c1,-8.8,1.0,-6.0*[inhibitor],96.0,99.0,-2.0,97.0
CCNC(=O)NC(=O)CSc1ccc(NC(C)=O)cc1,7.0,0.0,103.0,98.0,·,·,·
COc1ccc(/C=C2\SC(=S)N(CCC(=O)Nc3ccc(O)cc3)C2=O)cc1,-12.5,3.0,98.0,99.0,·,·,·
CC(C)C(=O)Nc1ccc(N2CCCC2)c(Cl)c1,-4.6,3.0,123.0,151.0*,102.0,-1.0,99.0
O=C(c1ccccc1)c1nnc(-c2ccccc2F)o1,4.7,-16.0,-1.0*[inhibitor],0.0*[inhibitor],106.0,2.0,106.0
COc1ccc(C2c3c(ncn(CCN4CCOCC4)c3=N)Oc3ccc4ccccc4c32)cc1 (stereo not given),25.2,7.0,165.0*,102.0,127.0,23.0,103.0
c1ccc2[nH]c(-c3ccncc3)nc2c1,1.0,-13.0,46.0*![inhibitor],42.0*![inhibitor],106.0,12.0,108.0
NS(=O)(=O)c1ccc(N=Nc2c(O)c(C(=O)O)cc3ccccc23)cc1,1.3,-39.0,69.0,65.0*[inhibitor],96.0,-4.0,98.0
CCCN(C(=O)COc1ccc(C(C)=O)cc1OC)C1CCS(=O)(=O)C1 (stereo not given),-9.7,·,·,·,·,·,·
CCOc1ccc(-n2c(SCc3ccc([N+](=O)[O-])cc3)nnc2-c2ccc(OC)cc2)cc1,-2.2,0.0,102.0,143.0*,99.0,-2.0,103.0
CCOC(=O)C1CCN(C(=O)C2CC(=O)N(c3ccc4c(c3)OCCO4)C2)CC1 (stereo not given),-3.1,-3.0,102.0,101.0,·,·,·
CCCC(=O)N1N=C(c2ccccc2)CC1c1cn(C)c2ccccc12 (stereo not given),0.7,3.0,107.0,134.0*,100.0,-4.0,100.0
O=C(Cn1cccc1C(=O)c1ccccc1)NCCN1CCCCCC1,3.6,25.0*,171.0*,115.0,157.0,30.0,104.0
CCOC(=O)C(=NCCOC)NNc1cc(Cl)ccc1Cl,7.3,0.0,108.0,140.0*,104.0,-1.0,101.0
O=C(O)c1ccc(-c2sc(Nc3ccccc3)n[n+]2-c2ccccc2)cc1,-9.5,-4.0,95.0,99.0,·,·,·
O=C(OCc1ccc([N+](=O)[O-])cc1)c1cc(=O)c2ccccc2o1,23.3,-5.0,96.0,97.0,·,·,·
SMILES,Arrestin-AP2 inh,MEKK2mut PB1 HTS,MEKK2 WT-MEK5,MEKK3 PB1 HTS,MEKK2wt confirm,MEKK2mut-MEK5,MEKK3-MEK5 inh
COC(=O)c1ccc(CSc2nnc(NC(C)C)s2)o1,17.0,-2.0,84.0,71.0*[inhibitor],108.0,0.0,101.0
CC(=O)c1cccc(CN2CCC(C(=O)Nc3ccc(-c4cccc(C)c4)cc3)CC2)c1,-1.4,19.0,176.0*,107.0,153.0,50.0,105.0
CC(C)N(C)CCOC(=O)C1COc2ccccc2O1 (stereo not given),19.9,28.0,116.0,131.0*,93.0,-13.0,92.0
CC(C)Cn1c(N)c(C(=O)COC(=O)c2ccc(Cl)cc2)c(=O)n(C)c1=O,-10.6,-9.0,87.0,89.0,·,·,·
C=CCc1cccc(/C=N/NC(=O)CNc2ccccc2)c1O,-0.8,-6.0,89.0,87.0,·,·,·
CC1S/C(=N/N=C/c2ccco2)N(Cc2ccccc2)C1=O (stereo not given),-0.8,-4.0,102.0,98.0,·,·,·
COCCNC(=O)C1=NOC(Cn2cc(C#N)c(=O)n(C)c2=O)C1 (stereo not given),7.5,6.0,129.0,145.0*,100.0,4.0,108.0
O=C(NCCCN1CCCC1)c1cc2c(Cl)nc3ccccc3c2s1,-1.1,17.0,142.0*,103.0,143.0,21.0,107.0
COC(=O)c1cc(Br)ccc1OC(=O)c1cccnc1,-5.1,-17.0,0.0*[inhibitor],0.0*[inhibitor],102.0,1.0,100.0
COc1ccc(CNC(=S)Nc2ccc3nc(N4CCN(C)CC4)cc(C)c3c2)cc1,-5.7,30.0,152.0*,117.0,118.0,9.0,101.0
Cc1cc(NS(=O)(=O)c2ccc(NC(=O)CSc3nc4ncc(Br)cc4[nH]3)cc2)nc(C)n1,-9.9,18.0,119.0,123.0,·,·,·
O=C1c2ccccc2-c2nc3ccccc3nc21,-2.7,-27.0,72.0,67.0*[inhibitor],94.0,-7.0,99.0
Cc1cccc2c1-c1sc(C(=O)Nc3ccccc3N3CCN(C)CC3)cc1CO2,-12.9,4.0,162.0*,103.0,198.0,46.0,111.0
Cc1cc(C)c(C)c(OCCNCc2ccccc2)c1,-3.0,5.0,119.0,103.0,·,·,·
CCN(CC)S(=O)(=O)c1ccc(N2CCOCC2)c(NS(=O)(=O)c2ccc(C)c(C)c2)c1,5.6,13.0,98.0,99.0,·,·,·
O=C(Cn1cccc1C(=O)c1ccccc1)NCCCN1CCOCC1,-0.4,-5.0,94.0,95.0,·,·,·
O=[N+]([O-])c1cc(Cl)ccc1N1CCN(c2cccc(C(F)(F)F)c2)CC1,1.1,14.0,138.0*,103.0,110.0,4.0,103.0
